From ChEMBL document CHEMBL1125638, “Design and conformational analysis of several highly potent bradykinin receptor antagonists” (J Med Chem, 1991)

Tests used:
[1] = Displacement of [3H]bradykinin from bradykinin receptor in guinea pig ileal membrane; assay type: cell membranes, Cavia porcellus
SV-T2 = experiment: Binding affinity for bradykinin receptor of SV-T2 fibroblasts; assay type: functional, cell-based; details: Mus musculus, read-out: pA2 (converted)
Procedure, shortened: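 Functional antagonism measured as pA2 against bradykinin-stimulated prostaglandin synthesis in SV-T2 fibroblasts, which express only B2 bradykinin receptors. Agonist activity was also checked in the same cells at concentrations up to 10 µM.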

[2] = Displacement of [3H]bradykinin from bradykinin receptor of guinea pig ileal membrane; Inactive; design: species or system Cavia porcellus

SMILES	Ki [1] [nM]	Ki [2]	Kb (SV-T2) [nM]
NC(N)=NCCC[C@@H](N)C(=O)N[C@@H](CCCN=C(N)N)C(=O)N1CCC[C@H]1C(=O)N1C[C@@H](O)C[C@H]1C(=O)NCC(=O)N[C@@H](Cc1cccs1)C(=O)N[C@@H](CO)C(=O)N1Cc2ccccc2C[C@@H]1C(=O)N1Cc2ccccc2C[C@@H]1C(=O)N[C@@H](CCCN=C(N)N)C(=O)O	571	–	2510
NC(N)=NCCC[C@@H](N)C(=O)N[C@@H](CCCN=C(N)N)C(=O)N1CCC[C@H]1C(=O)N1C[C@H](O)C[C@H]1C(=O)NCC(=O)N[C@@H](Cc1ccccc1)C(=O)N[C@@H](CO)C(=O)N[C@H](Cc1ccccc1)C(=O)N[C@@H](Cc1ccccc1)C(=O)N[C@@H](CCCN=C(N)N)C(=O)O	26.8	–	6.31

Now from value to compound, other results behind:

Ki [1] [nM]	Ki [2]	SMILES	Kb (SV-T2) [nM]
0.381	–	NC(N)=NCCC[C@@H](N)C(=O)N[C@@H](CCCN=C(N)N)C(=O)N1CCC[C@H]1C(=O)N1C[C@@H](O)C[C@H]1C(=O)NCC(=O)N[C@@H](Cc1cccs1)C(=O)N[C@@H](CO)C(=O)N1Cc2ccccc2C[C@@H]1C(=O)N1Cc2ccccc2C[C@H]1C(=O)N[C@@H](CCCN=C(N)N)C(=O)O	0.794
0.176	–	NC(N)=NCCC[C@@H](N)C(=O)N[C@@H](CCCN=C(N)N)C(=O)N1CCC[C@H]1C(=O)N1C[C@@H](O)C[C@H]1C(=O)NCC(=O)N[C@@H](Cc1cccs1)C(=O)N[C@@H](CO)C(=O)N1Cc2ccccc2C[C@@H]1C(=O)N1C2CCCC2C[C@H]1C(=O)N[C@@H](CCCN=C(N)N)C(=O)O (stereo partly specified)	0.398
–	Not Active	NC(N)=NCCC[C@@H](N)C(=O)N[C@@H](CCCN=C(N)N)C(=O)N1CCC[C@H]1C(=O)N1C[C@@H](O)C[C@H]1C(=O)NCC(=O)N[C@@H](Cc1cccs1)C(=O)N[C@H]1CSSC[C@@H](C(=O)O)NC(=O)[C@H](CCCN=C(N)N)NC(=O)[C@H](Cc2ccccc2)NC(=O)[C@H]2Cc3ccccc3CN2C1=O	–
876	–	NC(N)=NCCC[C@@H](N)C(=O)N[C@@H](CCCN=C(N)N)C(=O)N1CCC[C@H]1C(=O)N1C[C@@H](O)C[C@H]1C(=O)NCC(=O)N[C@@H](Cc1cccs1)C(=O)N[C@H]1CSSC[C@@H](C(=O)N[C@@H](CCCN=C(N)N)C(=O)O)NC(=O)[C@H](Cc2ccccc2)NC(=O)[C@@H](Cc2ccccc2)NC1=O	3980
